Measured values: ChEMBL document CHEMBL4665879, “Design, synthesis and evaluation of a baicalin and berberine hybrid compound as therapeutic agent for ulcerative colitis” (2020)
The source made the active and inactive calls.

How the values were obtained:
[1] = tested on: Streptococcus pyogenes; experiment: Antibacterial activity against streptococcus hemolyticus 32210 after 24 hrs by microdilution method; assay type: functional, organism-based
Procedure, shortened: (§1)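 Broth microdilution in Mueller Hinton medium, drug media diluted 1:2.5 to 1:640 and sterilized with circulating steam; pure water as control. Four to five colonies grown in nutrient broth 8 h at 37 °C and diluted to 1.5×10^5 CFU/mL. 0.1 ml per well, incubated 37 °C for 24 h; MIC read by observation.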

[2] = tested on: Candida albicans; experiment: Antifungal activity against Candida albicans 98001 after 24 hrs by microdilution method; assay type: functional, organism-based; procedure, shortened: as §1
[3] = tested on: Mus musculus; experiment: Anti-ulcerative colitis activity in DSS-induced BALB/c mouse ulcerative colitis model of assessed as reduction in disease activity index at 50 mg/kg administrated for 14 days; assay type: functional, organism-based; details: time 14.0 day
Procedure, shortened: (§2)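 Male SPF BALB/c mice (18–22 g), n = 8 per group. Colitis induced with freshly prepared 5% DSS (MW 36,000–50,000) in pure water as drinking water ad libitum for 7 days. Treatment at 50 mg/kg ran from day 1 for 14 days; control and model groups received pure water. Mice sacrificed after 14 days of treatment. Data as means ± S.E.M.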

[4] = tested on: Mus musculus; experiment: Anti-inflammatory activity against DSS-induced ulcerative colitis BALB/c mouse model assessed as reduction in IL-6 protein expression in colon tissue at 50 mg/kg administrated for 14 days by Western blot analysis; assay type: functional, organism-based; details: time 14.0 day; procedure, shortened: as §2
[5] = tested on: Escherichia coli; experiment: Antibacterial activity against Escherichia coli 44113-5 after 24 hrs by microdilution method; assay type: functional, organism-based; procedure, shortened: as §1
[6] = tested on: Mus musculus; experiment: Anti-inflammatory activity against DSS-induced ulcerative colitis BALB/c mouse model assessed as reduction in TNF-alpha mRNA expression in colon tissue at 50 mg/kg administrated for 14 days by RT-qPCR analysis; assay type: functional, organism-based; details: time 14.0 day; procedure, shortened: as §2
[7] = tested on: Salmonella enterica subsp. enterica serovar Paratyphi B; experiment: Antibacterial activity against Salmonella paratyphi B 0039 after 24 hrs by microdilution method; assay type: functional, organism-based; details: 39
Procedure, shortened: (§3)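 Test agents diluted in culture medium at ratios 1:2.5 to 1:640 (twofold series) and steam-sterilized; pure water as control. Inoculum from 4–5 colonies grown in nutrient broth 8 h at 37 °C, then diluted to 1.5×10^5 CFU/mL. Broth microdilution in 96-well plate, 0.1 ml strain suspension per well, 37 °C 24 h; MIC read visually.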

[8] = tested on: Mus musculus; experiment: Anti-ulcerative colitis activity in DSS-induced BALB/c mouse ulcerative colitis model assessed as reduction in colon damage at 50 mg/kg administrated for 14 days by H and E staining analysis; assay type: functional, organism-based; details: time 14.0 day; procedure, shortened: as §2
[9] = tested on: Salmonella typhi; experiment: Antibacterial activity against Typhoid bacillus 50071-16 after 24 hrs by microdilution method; assay type: functional, organism-based; details: Salmonella enterica subsp. enterica serovar Typhi; procedure, shortened: as §3
[10] = tested on: Mus musculus; experiment: Anti-ulcerative colitis activity in DSS-induced BALB/c mouse ulcerative colitis model assessed as colon weight at 50 mg/kg administrated for 14 days (reference value: 0.369 +/- 0.023 g); assay type: functional; details: time 14 day; procedure, shortened: as §2
[11] = tested on: Staphylococcus aureus; experiment: Antibacterial activity against Staphylococcus aureus 261112-5 after 24 hrs by microdilution method; assay type: functional, organism-based; procedure, shortened: as §1
[12] = tested on: Mus musculus; experiment: Anti-ulcerative colitis activity in DSS-induced BALB/c mouse ulcerative colitis model assessed as increase in cecum weight at 50 mg/kg administrated for 14 days; assay type: functional, organism-based; details: time 14.0 day; procedure, shortened: as §2
[13] = tested on: Mus musculus; experiment: Anti-ulcerative colitis activity in DSS-induced BALB/c mouse ulcerative colitis model assessed as colon length at 50 mg/kg administrated for 14 days (reference value: 8.350 +/- 1.111 cm); assay type: functional; details: time 14 day; procedure, shortened: as §2
[14] = tested on: Mus musculus; experiment: Anti-inflammatory activity against DSS-induced ulcerative colitis BALB/c mouse model assessed as reduction in IL-6 mRNA expression in colon tissue at 50 mg/kg administrated for 14 days by RT-qPCR analysis; assay type: functional, organism-based; details: time 14.0 day; procedure, shortened: as §2
[15] = tested on: Mus musculus; experiment: Anti-ulcerative colitis activity in DSS-induced BALB/c mouse ulcerative colitis model assessed as decrease in spleen weight at 50 mg/kg administrated for 14 days; assay type: functional, organism-based; details: time 14.0 day; procedure, shortened: as §2
[16] = tested on: Mus musculus; experiment: Anti-inflammatory activity against DSS-induced ulcerative colitis BALB/c mouse model assessed as reduction in IL-1beta protein expression in colon tissue at 50 mg/kg administrated for 14 days by Western blot analysis; assay type: functional, organism-based; details: time 14.0 day; procedure, shortened: as §2
[17] = tested on: Streptococcus pneumoniae; experiment: Antibacterial activity against Streptococcus pneumoniae 32215 after 24 hrs by microdilution method; assay type: functional, organism-based; procedure, shortened: as §1
[18] = tested on: Pseudomonas aeruginosa; experiment: Antibacterial activity against Pseudomonas aeruginosa 10211 incubated for 24 hrs; assay type: functional, organism-based; procedure, shortened: as §1
[19] = tested on: Mus musculus; experiment: Anti-inflammatory activity against DSS-induced ulcerative colitis BALB/c mouse model assessed as reduction in TNF-alpha protein expression in colon tissue at 50 mg/kg administrated for 14 days by Western blot analysis; assay type: functional, organism-based; details: time 14.0 day; procedure, shortened: as §2
[20] = tested on: Mus musculus; experiment: Anti-ulcerative colitis activity in DSS-induced BALB/c mouse ulcerative colitis model assessed as colon length/colon weight ratio at 50 mg/kg administrated for 14 days (reference value: 22.608 +/- 2.655 cm/g); assay type: functional; details: time 14 day; procedure, shortened: as §2
[21] = tested on: Mus musculus; experiment: Anti-inflammatory activity against DSS-induced ulcerative colitis BALB/c mouse model assessed as reduction in IL-1beta mRNA expression in colon tissue at 50 mg/kg administrated for 14 days by RT-qPCR analysis; assay type: functional, organism-based; details: time 14.0 day; procedure, shortened: as §2
[22] = tested on: Mus musculus; experiment: Anti-ulcerative colitis activity in DSS-induced BALB/c mouse ulcerative colitis model assessed as inhibited inflammation in colon at 50 mg/kg administrated for 14 days by H and E staining analysis; assay type: functional, organism-based; details: time 14.0 day; procedure, shortened: as §2
[23] = tested on: Mus musculus; experiment: Anti-ulcerative colitis activity in DSS-induced BALB/c mouse ulcerative colitis model assessed as promoted regeneration of intestinal mucosa at 50 mg/kg administrated for 14 days by H and E staining analysis; assay type: functional, organism-based; details: time 14.0 day; procedure, shortened: as §2
[24] = tested on: Mus musculus; experiment: Anti-inflammatory activity against DSS-induced ulcerative colitis BALB/c mouse model assessed as increase in SOD levels in colon tissue at 50 mg/kg administrated for 14 days by xanthine oxidase based method; assay type: functional, organism-based; details: time 14.0 day; procedure, shortened: as §2
[25] = tested on: Mus musculus; experiment: Anti-ulcerative colitis activity in DSS-induced BALB/c mouse ulcerative colitis model assessed as decrease in histological scores at 50 mg/kg administrated for 14 days by H and E staining analysis; assay type: functional, organism-based; details: time 14.0 day; procedure, shortened: as §2
[26] = tested on: Mus musculus; experiment: Anti-inflammatory activity against DSS-induced ulcerative colitis BALB/c mouse model assessed as reduction in mast cells infiltration in colon tissue at 50 mg/kg administrated for 14 days by aldehyde-fuchsin orange G staining based assay; assay type: functional, organism-based; details: time 14.0 day; procedure, shortened: as §2
[27] = tested on: Mus musculus; experiment: Anti-inflammatory activity against DSS-induced ulcerative colitis BALB/c mouse model assessed as reduction in colon macroscopic scores at 50 mg/kg administrated for 14 days; assay type: functional, organism-based; details: time 14.0 day; procedure, shortened: as §2
[28] = tested on: Mus musculus; experiment: Anti-inflammatory activity against DSS-induced ulcerative colitis BALB/c mouse model assessed as reduction in MPO activity in colon tissue at 50 mg/kg administrated for 14 days by colorimetric method; assay type: functional, organism-based; details: time 14.0 day; procedure, shortened: as §2

O=C(O)[C@H]1O[C@@H](Oc2cc3oc(-c4ccccc4)cc(=O)c3c(O)c2O)[C@H](O)[C@@H](O)[C@@H]1O [BAICALIN]
24.172: Ratio [20]
8.74 cm: Activity [13]
inactive: Activity [1] | Activity [2] | Activity [3] | Activity [4] | Activity [5] | Activity [6] | Activity [7] | Activity [8] | Activity [9] | Activity [11] | Activity [12] | Activity [14] | Activity [15] | Activity [16] | Activity [17] | Activity [18] | Activity [19] | Activity [21]
0.369 g: Activity [10]

COc1ccc2cc3[n+](cc2c1OCCCCOC(=O)[C@H]1O[C@@H](Oc2cc4oc(-c5ccccc5)cc(=O)c4c(O)c2O)[C@H](O)[C@@H](O)[C@@H]1O)CCc1cc2c(cc1-3)OCO2
active: Activity [1] | Activity [2] | Activity [3] | Activity [4] | Activity [5] | Activity [6] | Activity [7] | Activity [8] | Activity [22] | Activity [9] | Activity [23] | Activity [11] | Activity [24] | Activity [12] | Activity [14] | Activity [15] | Activity [16] | Activity [17] | Activity [25] | Activity [26] | Activity [18] | Activity [27] | Activity [28] | Activity [19] | Activity [21]
0.311 g: Activity [10]
9.288 cm: Activity [13]
29.769: Ratio [20]

COc1ccc2cc3[n+](cc2c1OC)CCc1cc2c(cc1-3)OCO2.[Cl-] [BERBERINE CHLORIDE]
0.315 g: Activity [10]
active: Activity [1] | Activity [2] | Activity [3] | Activity [4] | Activity [5] | Activity [6] | Activity [7] | Activity [8] | Activity [22] | Activity [9] | Activity [23] | Activity [11] | Activity [12] | Activity [14] | Activity [16] | Activity [17] | Activity [25] | Activity [26] | Activity [18] | Activity [28] | Activity [19] | Activity [21]
28.175: Ratio [20]
8.95 cm: Activity [13]
inactive: Activity [15]
